Laboratory results published in ChEMBL document CHEMBL1255196, “Radiosensitization of cancer cells by hydroxychalcones” (2010).
Active and inactive are the calls of the source. The calls are words filed in the database; no cut-off is given here.

Experiments:
HT-29 [1] = assay: Induction in heat-induced cell killing in human HT-29 cells; type: functional, cell-based
Outline: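 HT-29 cells were treated with drug or DMSO and heated at 41°C for 2 hr. Medium was then replaced and cells grown 10-14 days. Colonies were stained and counted. Four flasks per condition.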

HT-29 [2] = assay: Cytotoxicity against human HT-29 cells assessed as plating efficiency at 10 uM; type: functional
Outline: (§1)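 Colony formation assay of HT-29 cells exposed to drug or DMSO for 2 hr. Plating efficiency defined non-toxic concentrations, meaning plating efficiency above 80%. After 10 to 14 days colonies were fixed in 3:1 methanol/acetic acid for 15 min, stained with 0.5% crystal violet in methanol for 15 min, and counted to give percent survival.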

Nucleic Acid = assay: Induction of Hsf1 DNA binding affinity in human HT-29 cells at 8 uM after 2 hrs; type: cell-based
Outline: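 HT-29 cells were incubated with drug for 2 hr at 37°C (30 min is also stated for the treatment) and nuclear protein was extracted. Gel shift assay used a 32P-labelled rat Hsp70 heat shock element oligomer. Hsf1 identity was confirmed by antibody supershift.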

HT-29 [3] = assay: Phototoxicity against human HT-29 cells at 10 uM irradiated with 4 Gy/min; type: functional, cell-based
HT-29 [4] = assay: Phototoxicity against human HT-29 cells irradiated with 2 Gy/min; type: functional, cell-based
HT-29 [5] = assay: Phototoxicity against human HT-29 cells assessed as polyploidy formation at 10 uM irradiated with 4 Gy/min; type: functional, cell-based
Outline: (§2)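 They were fixed by adding cold 70% ethanol, washed in PBS, and stained with propidium iodide plus RNase for 30-45 min at 37°C. Flow cytometry scored polyploidy and sub-G0 cells 48 hr after irradiation.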

HT-29 [6] = assay: Cell cycle arrest in photoirradiated human HT-29 cells assessed as accumulation at subG0 phase after 48 hrs; type: functional, cell-based; outline: as §2
HT-29 [7] = assay: Cytotoxicity against human HT-29 cells assessed as plating efficiency at 25 uM; type: functional; outline: as §1

Compound | Activity (HT-29 [1]) | Activity (HT-29 [2]) [%] | Activity (Nucleic Acid) | Activity (HT-29 [3]) | Activity (HT-29 [4]) | Activity (HT-29 [5]) | Activity (HT-29 [6]) | Activity (HT-29 [7]) [%]
O=C(/C=C/c1ccccc1O)c1ccccc1O | Active | >80 | Active | Active |  |  |  | 
O=C(/C=C/c1ccccc1)c1cc(O)ccc1O |  |  | Active | Active | Dose-dependent effect | Active | Active | >80
